Values after ≈ are worked out from the molar mass of the structure shown.
Experiments:
Format in all cases: functional
[1] = tested on: Staphylococcus aureus; assay: Antibacterial activity against methicillin resistant Staphylococcus aureus assessed as inhibition of bacterial growth after 24 hrs by microbroth dilution method
How it was run: (§1)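 Inoculum adjusted in sterile saline to 1×10^5 CFU. Compounds dissolved in DMSO as stock, then diluted in Mueller-Hinton broth as a two-fold series from 512 to 0.5 µg/mL (11 levels). Inoculated dilutions incubated at 37 °C for 24 h, and the MIC recorded.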

[2] = tested on: Enterococcus faecalis; assay: Antibacterial activity against Enterococcus faecalis assessed as inhibition of bacterial growth after 24 hrs by microbroth dilution method
How it was run: (§2)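 Bacterial inoculum set to 1×10^5 CFU with sterile saline. Test agents and reference drugs, from DMSO stocks, diluted in Mueller-Hinton broth to 512, 256, 128, 64, 32, 16, 8, 4, 2, 1 and 0.5 µg/mL. Inoculated dilutions incubated 37 °C for 24 h.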

[3] = tested on: Staphylococcus aureus; assay: Antibacterial activity against Staphylococcus aureus assessed as inhibition of bacterial growth after 24 hrs by microbroth dilution method; how it was run: as §2
[4] = tested on: Staphylococcus aureus; assay: Antibacterial activity against Staphylococcus aureus ATCC 25923 assessed as inhibition of bacterial growth after 24 hrs by microbroth dilution method; how it was run: as §2
[5] = tested on: Staphylococcus aureus; assay: Antibacterial activity against Staphylococcus aureus ATCC 29213 assessed as inhibition of bacterial growth after 24 hrs by microbroth dilution method; how it was run: as §1
[6] = tested on: Klebsiella pneumoniae; assay: Antibacterial activity against Klebsiella pneumoniae assessed as inhibition of bacterial growth after 24 hrs by microbroth dilution method; how it was run: as §2
[7] = tested on: Escherichia coli; assay: Antibacterial activity against Escherichia coli assessed as inhibition of bacterial growth after 24 hrs by microbroth dilution method; how it was run: as §2
[8] = tested on: Escherichia coli; assay: Antibacterial activity against Escherichia coli ATCC 25922 assessed as inhibition of bacterial growth after 24 hrs by microbroth dilution method; how it was run: as §2
[9] = tested on: Pseudomonas aeruginosa; assay: Antibacterial activity against Pseudomonas aeruginosa assessed as inhibition of bacterial growth after 24 hrs by microbroth dilution method; how it was run: as §2
[10] = tested on: Pseudomonas aeruginosa; assay: Antibacterial activity against Pseudomonas aeruginosa ATCC 27853 assessed as inhibition of bacterial growth after 24 hrs by microbroth dilution method; how it was run: as §2
[11] = tested on: Acinetobacter baumannii; assay: Antibacterial activity against Acinetobacter baumannii assessed as inhibition of bacterial growth after 24 hrs by microbroth dilution method; how it was run: as §2
[12] = tested on: Staphylococcus aureus; assay: Potency index, ratio of norfloxacin MIC to compound MIC for antibacterial activity against Staphylococcus aureus incubated for 24 hrs by microbroth dilution method

Row | Structure (SMILES) | MIC [1] | MIC [2] | MIC [3] | MIC [4] | MIC [5] | MIC [6] | MIC [7] | MIC [8] | MIC [9] | MIC [10] | MIC [11] | Ratio [12]
1 | O=C1c2cccc(O)c2C(=O)c2c(O)cc(Cn3c4ccccc4c4ccccc43)cc21 | 32 mg/L (≈ 76.3 µM) | 128 mg/L (≈ 305 µM) | 8 mg/L (≈ 19.1 µM) | 16 mg/L (≈ 38.1 µM) | 32 mg/L (≈ 76.3 µM) | 128 mg/L (≈ 305 µM) | 128 mg/L (≈ 305 µM) | 64 mg/L (≈ 153 µM) | 64 mg/L (≈ 153 µM) | 64 mg/L (≈ 153 µM) | 64 mg/L (≈ 153 µM) | –
2 | CCn1cc(C(=O)O)c(=O)c2cc(F)c(N3CCNCC3)cc21 [NORFLOXACIN] | 8 mg/L (≈ 25.1 µM) | 32 mg/L (≈ 100 µM) | 8 mg/L (≈ 25.1 µM) | 1 mg/L (≈ 3.13 µM) | 1 mg/L (≈ 3.13 µM) | 4 mg/L (≈ 12.5 µM) | 16 mg/L (≈ 50.1 µM) | 8 mg/L (≈ 25.1 µM) | 8 mg/L (≈ 25.1 µM) | 2 mg/L (≈ 6.26 µM) | 0.5 mg/L (≈ 1.57 µM) | –
3 | Cc1ncc([N+](=O)[O-])n1Cc1cc(O)c2c(c1)C(=O)c1cccc(O)c1C2=O | 64 mg/L (≈ 169 µM) | 128 mg/L (≈ 337 µM) | 4 mg/L (≈ 10.5 µM) | 16 mg/L (≈ 42.2 µM) | 128 mg/L (≈ 337 µM) | 128 mg/L (≈ 337 µM) | 128 mg/L (≈ 337 µM) | 64 mg/L (≈ 169 µM) | 64 mg/L (≈ 169 µM) | 32 mg/L (≈ 84.4 µM) | 32 mg/L (≈ 84.4 µM) | 2
4 | CCc1nc2ccccc2n1Cc1cc(O)c2c(c1)C(=O)c1cccc(O)c1C2=O | 64 mg/L (≈ 161 µM) | 16 mg/L (≈ 40.2 µM) | 64 mg/L (≈ 161 µM) | 128 mg/L (≈ 321 µM) | 64 mg/L (≈ 161 µM) | 64 mg/L (≈ 161 µM) | 64 mg/L (≈ 161 µM) | 32 mg/L (≈ 80.3 µM) | 64 mg/L (≈ 161 µM) | 64 mg/L (≈ 161 µM) | 64 mg/L (≈ 161 µM) | –
5 | O=C1c2cccc(O)c2C(=O)c2c(O)cc(CSc3nnc[nH]3)cc21 | 64 mg/L (≈ 181 µM) | 128 mg/L (≈ 362 µM) | 16 mg/L (≈ 45.3 µM) | 16 mg/L (≈ 45.3 µM) | 16 mg/L (≈ 45.3 µM) | 64 mg/L (≈ 181 µM) | 128 mg/L (≈ 362 µM) | 64 mg/L (≈ 181 µM) | 32 mg/L (≈ 90.6 µM) | 64 mg/L (≈ 181 µM) | 64 mg/L (≈ 181 µM) | –

From ChEMBL document CHEMBL4732030, “Aloe-emodin derived azoles as a new structural type of potential antibacterial agents: design, synthesis, and evaluation of the action on membrane, DNA, and MRSA DNA isomerase” (RSC Med Chem, 2021)
